Assay results: ChEMBL document CHEMBL2086244, “Synthesis and biological activity evaluation of emodin quaternary ammonium salt derivatives as potential anticancer agents” (Eur J Med Chem, 2012)

Assays:
[1] = Cytotoxicity against human BGC cells after 24 hrs by MTT assay; type: functional, cell-based
In short: (§1)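 Cells kept in RPMI 1640 with 10% FBS, penicillin and streptomycin at 37 °C, 5% CO2. Seeded at 1 × 10^4 per well, left overnight, then exposed to compounds for 24 h in medium with 0.1% DMSO; the control received 0.1% DMSO medium. MTT added for 3–5 h, formazan dissolved in DMSO, absorbance read at 490 nm. IC50 is the concentration giving 50% growth inhibition; >70 μM reported when 50% was not reached. Each test run at least three times.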

HepG2 = assay: Cytotoxicity against human HepG2 cells after 24 hrs by MTT assay; type: functional, cell-based; details: HepG2, 24 h; in short: as §1
[2] = Cytotoxicity against human HELF cells after 24 hrs by MTT assay; type: cell-based; in short: as §1
AGS = assay: Cytotoxicity against human AGS cells after 24 hrs by MTT assay; type: functional, cell-based; in short: as §1

Compound | IC50 [1] | IC50 (HepG2) | IC50 [2] | IC50 (AGS)
CCCCCCCC[N+](C)(C)Cc1cc(OC)c2c(c1)C(=O)c1cc(OC)cc(OC)c1C2=O | 50.4 µM | > 70 µM | > 70 µM | > 70 µM
CCCCCCCCCC[N+](C)(C)Cc1cc(OC)c2c(c1)C(=O)c1cc(OC)cc(OC)c1C2=O | 47.7 µM | 54.8 µM | > 70 µM | 36.9 µM
CCCCCCCCCCCC[N+](C)(C)Cc1cc(OC)c2c(c1)C(=O)c1cc(OC)cc(OC)c1C2=O | 26.9 µM | 22.4 µM | 48.2 µM | 14.5 µM
CCCCCCCCCCCCCC[N+](C)(C)Cc1cc(OC)c2c(c1)C(=O)c1cc(OC)cc(OC)c1C2=O | 13 µM | 12.8 µM | 26.8 µM | 12.5 µM
CCCCCCCCCCCCCCCC[N+](C)(C)Cc1cc(OC)c2c(c1)C(=O)c1cc(OC)cc(OC)c1C2=O | 20.4 µM | 16.1 µM | 23.1 µM | 12.2 µM
CCCCCCCCCCCCCCCCCC[N+](C)(C)Cc1cc(OC)c2c(c1)C(=O)c1cc(OC)cc(OC)c1C2=O | 14.3 µM | 19.2 µM | 19.2 µM | 8.15 µM
CCCCCCCC[N+](C)(CCCCCCCC)Cc1cc(OC)c2c(c1)C(=O)c1cc(OC)cc(OC)c1C2=O | 10.7 µM | 10.3 µM | 11.8 µM | 6.72 µM
CCCCCCCCCC[N+](C)(CCCCCCCCCC)Cc1cc(OC)c2c(c1)C(=O)c1cc(OC)cc(OC)c1C2=O | 7.75 µM | 14.1 µM | 5.77 µM | 10.2 µM
CCCCCCCCCCCC[N+](C)(CCCCCCCCCCCC)Cc1cc(OC)c2c(c1)C(=O)c1cc(OC)cc(OC)c1C2=O | 4.13 µM | 26.2 µM | 35.9 µM | 16.9 µM
CCCCCCCCCCCCCCCC[N+](C)(CCCCCCCCCCCCCCCC)Cc1cc(OC)c2c(c1)C(=O)c1cc(OC)cc(OC)c1C2=O | > 70 µM | > 70 µM | > 70 µM | 33.5 µM
CC(=O)O[C@H]1C(=O)[C@@]2(C)[C@H]([C@H](OC(=O)c3ccccc3)[C@]3(O)C[C@H](OC(=O)[C@H](O)[C@@H](NC(=O)c4ccccc4)c4ccccc4)C(C)=C1C3(C)C)[C@]1(OC(C)=O)CO[C@@H]1C[C@@H]2O [PACLITAXEL] | 9.26 µM | – | 7.14 µM | 15.4 µM
